Measurements: ChEMBL document CHEMBL4699548, “Ultrasound assisted synthesis of tetrazole based pyrazolines and isoxazolines as potent anticancer agents via inhibition of tubulin polymerization” (Bioorg Med Chem Lett, 2020)
The source made the active and inactive calls. The rule behind the calls is not given here.

Tests used:
MCF7 = assay: Cytotoxicity against human MCF7 cells assessed as reduction in cell viability by MTT assay; assay type: functional, cell-based
HepG2 = assay: Cytotoxicity against human HepG2 cells assessed as reduction in cell viability by MTT assay; assay type: functional, cell-based
A549 = assay: Cytotoxicity against human A549 cells assessed as reduction in cell viability by MTT assay; assay type: functional, cell-based
Tubulin (Homo sapiens) [1] = biological target: T1, Tubulin (Homo sapiens) (UniProt P68371+Q9H4B7+P0DPH7+P68366+Q13509+Q71U36+P04350+Q3ZCM7+P07437+P68363+Q9BQE3+Q6PEY2+Q13885+Q9BVA1+Q9BUF5); assay: Inhibition of tubulin polymerization in human A549 cells assessed as increase in soluble fraction of tubulin at 1 uM measured after 48 hrs by western blot analysis; assay type: cell-based
Summary of the method: (§1)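 A549 cells exposed to test agents at 1 μM for 48 h. Combretastatin A-4 (1 μM) run in parallel as positive control and DMSO as negative control. Soluble and polymerized tubulin fractions were collected separately and tubulin levels in each were detected by western blot.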

Tubulin = assay: Inhibition of tubulin polymerization in human A549 cells assessed as decrease in polymerized fraction of tubulin content after 48 hrs by western blot analysis; assay type: cell-based
Summary of the method: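 A549 cells exposed to test agents at 1 μM for 48 h. Soluble and polymerized tubulin fractions were collected separately and tubulin levels in each were detected by western blot.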

Tubulin (Homo sapiens) [2] = biological target: T1, Tubulin (Homo sapiens); assay: Inhibition of tubulin polymerization in human A549 cells assessed as decrease in polymerized fraction of tubulin content at 1 uM after 48 hrs by Western blot analysis relative to control; assay type: cell-based; summary of the method: as §1

Row | inhibition (Tubulin (Homo sapiens) [1]) | IC50 (Tubulin) | inhibition (Tubulin (Homo sapiens) [2]) | SMILES | IC50 (MCF7) | IC50 (HepG2) | IC50 (A549)
1 | – | – | – | COc1ccc(/C=C\c2cc(OC)c(OC)c(OC)c2)cc1O [COMBRETASTATIN A4] | 0.04 µM | 0.009 µM | 0.05 µM
2 | – | – | – | COc1cc(C2=NNC(c3ccccc3)C2)ccc1OCc1nnn[nH]1 (configuration not stated) | 3.16 µM | 3.15 µM | 2.98 µM
3 | – | – | – | COc1cc(C2=NOC(c3cccc(O)c3)C2)ccc1OCc1nnn[nH]1 (configuration not stated) | 6.25 µM | 1.56 µM | 25 µM
4 | – | – | – | COc1ccc(C2CC(c3ccc(OCc4nnn[nH]4)c(OC)c3)=NN2)cc1 (configuration not stated) | 3.1 µM | 2.98 µM | 3.12 µM
5 | – | – | – | COc1ccc(C2CC(c3ccc(OCc4nnn[nH]4)c(OC)c3)=NO2)cc1 (configuration not stated) | 12.5 µM | 12.5 µM | 6.25 µM
6 | – | – | – | COc1cc(C2=NOC(c3ccc(Cl)cc3)C2)ccc1OCc1nnn[nH]1 (configuration not stated) | 6.25 µM | 12.5 µM | 6.25 µM
7 | – | – | – | COc1ccc(C2CC(c3ccc(OCc4nnn[nH]4)c(OC)c3)=NO2)cc1OC (configuration not stated) | 25 µM | 3.12 µM | 12.5 µM
8 | – | – | – | COc1cc(C2=NOC(c3ccc(C)cc3)C2)ccc1OCc1nnn[nH]1 (configuration not stated) | 12.5 µM | 6.25 µM | 0.78 µM
9 | – | – | – | COc1cc(C2=NNC(c3cccc(O)c3)C2)ccc1OCc1nnn[nH]1 (configuration not stated) | 2.16 µM | 2.88 µM | 2.24 µM
10 | – | – | – | COc1cc(C2=NOC(c3ccccc3)C2)ccc1OCc1nnn[nH]1 (configuration not stated) | 12.5 µM | 6.25 µM | 6.25 µM
11 | – | – | – | COc1cc(C2=NNC(c3ccc(O)cc3)C2)ccc1OCc1nnn[nH]1 (configuration not stated) | 1.94 µM | 2.02 µM | 1.16 µM
12 | – | – | – | COc1cc(C2=NOC(c3ccc(F)cc3)C2)ccc1OCc1nnn[nH]1 (configuration not stated) | 3.12 µM | 3.12 µM | 3.12 µM
13 | – | – | – | COc1ccc(C2CC(c3ccc(OCc4nnn[nH]4)c(OC)c3)=NN2)cc1OC (configuration not stated) | 2.94 µM | 3.06 µM | 2.82 µM
14 | Active | 2.94 µM | 62.6% | COc1cc(C2=NNC(c3ccc(Cl)cc3)C2)ccc1OCc1nnn[nH]1 (configuration not stated) | 1.04 µM | 0.96 µM | 1.11 µM
15 | Active | 2.16 µM | 65.4% | COc1cc(C2=NNC(c3ccc(F)cc3)C2)ccc1OCc1nnn[nH]1 (configuration not stated) | 0.92 µM | 0.85 µM | 0.94 µM
16 | – | – | – | COc1cc(C2=NNC(c3ccc(C)cc3)C2)ccc1OCc1nnn[nH]1 (configuration not stated) | 1.76 µM | 1.08 µM | 0.99 µM
17 | – | – | – | COc1cc(C2=NOC(c3ccc(O)cc3)C2)ccc1OCc1nnn[nH]1 (configuration not stated) | 25 µM | 6.25 µM | 3.12 µM
